Reference: ChEMBL document CHEMBL1135913, “Structure-based design, synthesis, and biological evaluation of irreversible human rhinovirus 3C protease inhibitors. 6. Structure-activity studies of orally bioavailable, 2-pyridone-containing peptidomimetics” (J Med Chem, 2002)

Columns and labels:
[1] = target: T1, Human rhinovirus A protease (Human rhinovirus sp.) (UniProt Q4U254); assay: (§1) cytotoxicity against HRV Protease 3CP (serotype 14)
T1 sequence (whole entry): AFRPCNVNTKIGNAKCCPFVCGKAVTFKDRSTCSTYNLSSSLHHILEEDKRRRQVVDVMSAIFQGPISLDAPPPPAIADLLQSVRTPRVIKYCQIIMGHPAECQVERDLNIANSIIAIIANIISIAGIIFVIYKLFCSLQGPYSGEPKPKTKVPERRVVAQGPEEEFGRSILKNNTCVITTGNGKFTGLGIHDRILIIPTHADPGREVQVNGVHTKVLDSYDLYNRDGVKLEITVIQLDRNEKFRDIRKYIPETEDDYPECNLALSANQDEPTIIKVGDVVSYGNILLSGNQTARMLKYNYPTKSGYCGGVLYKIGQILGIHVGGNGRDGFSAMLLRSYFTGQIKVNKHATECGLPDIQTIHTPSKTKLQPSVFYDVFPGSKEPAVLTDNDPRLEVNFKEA

[2] = target: T2, Human rhinovirus A protease (Human rhinovirus sp., UniProt Q4U254); assay: Inhibition of HRV Protease 3CP (serotype 14).; parameters: species or system Rhinovirus B
T2 sequence (Q4U254 whole entry): T1 sequence (whole entry)

[3] = target: T1, Human rhinovirus A protease (Human rhinovirus sp.); assay: Inhibitory activity against Human Rhinovirus Protease 3C (serotype 14); conditions: Rhinovirus B
[4] = target: T1, Human rhinovirus A protease (Human rhinovirus sp.); assay: cytotoxicity against Human Rhinovirus Protease 3C (serotype 14)
[5] = Loss of compound (%metabolized) after 30 min exposure to human liver microsomes; type: ADME, Microsome; conditions: read-out: Metabolism
Method in brief: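 Pooled human liver microsomes (1 mg/mL, 6–8 livers) with 2 mM NADPH in 100 mM potassium phosphate pH 7.4 were preincubated 1 min at 37 °C. Compound was added at 25 μM and incubated 30 min, then quenched with acetonitrile. Loss was measured against time-zero controls by reversed-phase HPLC with UV at 215 nm.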

[6] = Half life upon exposure to human plasma; type: ADME, cell-free
Method in brief: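 Pooled heparinized human plasma from 10 donors (stored at -70 °C), or 100 mM potassium phosphate buffer pH 7.4, n = 3 each. Compound added from fresh 5 mM acetonitrile stock to 25 μM final. Incubated at 37 °C for 1–3 h with regular sampling, acetonitrile precipitation, HPLC-UV at 212 nm. Half-life from linear regression of mean concentration–time data.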

[7] = target: T1, Human rhinovirus A protease (Human rhinovirus sp.); assay: cytotoxicity against HRV Protease 3CP (serotype 10); type: functional
[8] = target: T1, Human rhinovirus A protease (Human rhinovirus sp.); assay: cytotoxicity against HRV Protease 3CP (serotype 1A); type: functional
[9] = target: T1, Human rhinovirus A protease (Human rhinovirus sp.); assay: as §1; type: functional

| SMILES | CC50 [1] | EC50 [2] | K obs / 1 [3] | other results |
| --- | --- | --- | --- | --- |
| CCOC(=O)/C=C/[C@H](CCC(N)=O)NC(=O)[C@H](Cc1ccccc1)n1cccc(NC(C)=O)c1=O | > 10000 nM | 888 nM | 7660 M⁻¹ s⁻¹ | – |
| CCOC(=O)/C=C/[C@H](CCC(N)=O)NC(=O)[C@H](Cc1ccccc1)n1cccc(NC(=O)c2cc(Cl)on2)c1=O | > 10000 nM | 24 nM | 134000 M⁻¹ s⁻¹ | – |
| CCOC(=O)/C=C/[C@H](CCC(N)=O)NC(=O)[C@H](Cc1ccccc1)NC(=O)[C@H](CC(C)C)NC(=O)OCc1ccccc1 | – | – | – | CC50 [4]: > 320000 nM |
| CCOC(=O)/C=C/[C@H](CCC(N)=O)NC(=O)Cn1cccc(NC(=O)OCc2ccccc2)c1=O | > 10000 nM | > 10000 nM | – | – |
| CCOC(=O)/C=C/[C@H](C[C@@H]1CCNC1=O)NC(=O)[C@H](Cc1ccc(F)c(F)c1)n1cccc(NC(=O)c2cc(C)on2)c1=O | – | 1 nM | 1.8e+06 M⁻¹ s⁻¹ | metabolised at 0.5 h [5]: 80%; half-life [6]: 1.4 h; CC50 [7]: > 10000 nM; CC50 [8]: > 10000 nM; CC50 [9]: > 10000 nM |
| CCOC(=O)/C=C/[C@H](CCC(N)=O)NC(=O)[C@H](Cc1ccccc1)n1ccc(C)c(NC(=O)c2cc(C)on2)c1=O | – | – | 116000 M⁻¹ s⁻¹ | – |
| CCOC(=O)/C=C/[C@H](CCC(N)=O)NC(=O)[C@H](Cc1ccccc1)n1cccc(NC(=O)C2CCCO2)c1=O (stereo partly drawn) | > 10000 nM | 1780 nM | 3750 M⁻¹ s⁻¹ | – |
| CCOC(=O)/C=C/[C@H](CCC(N)=O)NC(=O)[C@H](Cc1ccccc1)n1cccc(NC(=O)C2SCCS2)c1=O | – | 104 nM | 114000 M⁻¹ s⁻¹ | CC50 [7]: > 10000 nM; CC50 [8]: > 10000 nM; CC50 [9]: > 10000 nM |
| CCOC(=O)/C=C/[C@H](CCC(N)=O)NC(=O)[C@H](Cc1ccccc1)n1cccc(NC(=O)C2CCCC2)c1=O | > 10000 nM | 34 nM | 37400 M⁻¹ s⁻¹ | – |
| CCOC(=O)/C=C/[C@H](CCC(N)=O)NC(=O)[C@H](Cc1ccccc1)n1cccc(NC(=O)c2cc(C)on2)c1=O | > 10000 nM | 16 nM | 329000 M⁻¹ s⁻¹ | – |
| CCOC(=O)/C=C/[C@H](C[C@@H]1CCNC1=O)NC(=O)[C@H](Cc1ccccc1)n1cccc(NC(=O)OCc2ccccc2)c1=O | – | – | 380000 M⁻¹ s⁻¹ | CC50 [9]: > 1000 nM |
